SF-1 act – SF-1 (human) activation; Q13285; CHO-K1 Gal4-SF-1 LBD luciferase reporter; % increase over DMSO SF-1-specific signal; activation, % at 10 µM; actives 1.9% (n = 65,000); AID 522;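 active = activation above the mean activation of all tested compounds plus 3 SD, cut at about 50% in these data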
Target sequence (Q13285 whole entry, looked up, the tested form may be a part): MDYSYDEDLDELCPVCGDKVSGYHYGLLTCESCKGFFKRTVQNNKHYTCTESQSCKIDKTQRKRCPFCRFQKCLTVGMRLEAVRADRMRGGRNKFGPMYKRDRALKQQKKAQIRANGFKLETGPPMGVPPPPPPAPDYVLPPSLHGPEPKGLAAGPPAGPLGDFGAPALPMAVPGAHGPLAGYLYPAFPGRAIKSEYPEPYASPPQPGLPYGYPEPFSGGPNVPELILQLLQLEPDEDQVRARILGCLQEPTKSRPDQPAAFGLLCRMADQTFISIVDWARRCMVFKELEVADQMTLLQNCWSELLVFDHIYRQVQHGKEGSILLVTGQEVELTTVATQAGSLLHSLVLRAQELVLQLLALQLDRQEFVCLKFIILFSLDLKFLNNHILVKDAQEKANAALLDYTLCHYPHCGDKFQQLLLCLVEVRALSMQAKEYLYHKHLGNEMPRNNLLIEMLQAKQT
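Material: Gal4–SF-1 LBD one-hybrid luciferase reporter in CHO-K1 cells | Amount: 4,000 cells per well | Compound dosing: 10 µM single point, 1% DMSO | Schedule: 20 h compound treatment, 37 °C | Measured by: SteadyLite luciferase luminescence | Evaluation: Percent activation versus DMSO | Control set: DMSO-treated SF-1-transfected cells as negative, DMSO-treated mock-transfected cells lacking SF-1 as background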
RORA act – RORA (human) activation | actives 1.5% (n = 65,000) | P35398 | CHO-K1 Gal4-RORA LBD luciferase reporter, luminescence; percent increase over mock-subtracted basal signal | AID 560 | activation, % at 10 µM;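 active = activation above the mean of all tested compounds plus 3 SD, cut at about 49% in these data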
Jurkat tox 60K – reduces viability or proliferation of Jurkat cells; Jurkat E6.1 viability, ATP luminescence, 48 h; inhibition, % at 4 µM; actives 1.2% (n = 56,000);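 active = inhibition above the mean inhibition of all tested compounds plus 3 SD, cut at about 28% in these data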
HEK293 NFkB inh – inhibitors of the PMA/ionomycin-induced NF-kB reporter in HEK293 cells. HEK-293 NF-kB luciferase reporter, luminescence. actives 0.21% (n = 62,000). inhibition, % at 3 µM;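 active = inhibition above the mean of all tested compounds plus 3 SD, cut at about 40% in these data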
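Timing: 1 h pretreatment, 16 h stimulation, 37 °C; system: HEK-293 cells with stable firefly luciferase reporter driven by four HIV NF-kB elements; doses: 3 µM once, 0.30% DMSO; measured by: luciferase luminescence; control set: DMSO and 10 µM reference inhibitor; repeats: single test; reagent: PMA plus ionomycin mix as NF-kB-activating stimulus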
A number is an active result; i = inactive; nt = not tested or not shown. This is a sample that favours compounds with a hit; in the whole collection about 3.9% have one here.

SMILES	SF-1 act	RORA act	Jurkat tox 60K	HEK293 NFkB inh
Cc1cccc(-n2ncc3c(NCc4ccco4)ncnc32)c1	93	72	nt	nt
COc1cc(C2Nc3ccccc3C(=O)N2c2ccccc2OC)ccc1O (stereo unspecified)	i	i	i	i
COc1ccc(-c2nc(C#N)c(N3CCCCCC3)o2)cc1OC	i	i	i	i
O=C(Nc1ccc(Cl)cc1)N1CC=CCC1	i	51.5	i	i
CCOc1ccc2nc(NC(=O)c3ccoc3C)sc2c1	i	i	41.5	i
Cn1c(=O)c2c(nc(NCCCN3CCOCC3)n2Cc2ccc(Cl)cc2)n(C)c1=O	i	i	i	i
Cc1cc(/C=N/n2cnnc2)c(C)n1-c1ccc(OCc2ccc(F)cc2)cc1	i	i	45	i
CCOc1ccc2nc(NC(=O)Nc3cccs3)sc2c1	i	i	i	i
CCCCN1C(=O)/C(=C2\SC(N3CCCCC3)=NC2=O)c2ccccc21	i	59.7	i	i
Cc1ccc(-c2nsc3c(N4CCC(C(N)=O)CC4)ncnc23)cc1	i	i	i	41.6
O=C(NCc1ccccn1)Nc1cccc(Cl)c1	63	i	i	i
CCCCC1CCC(c2nc(-c3ccccn3)no2)CC1 (stereo unspecified)	52.4	i	i	i
CCSc1nnc(NC(=O)c2ccccc2)s1	i	66	i	i
N=C1C(c2nc3ccccc3[nH]2)=C(O)CN1c1ccccc1	50	i	i	i
O=C(NC1CCCCCC1)c1ccc(N2CCCC2=O)cc1	53.6	i	i	i
O=C1CCCN1c1ccc(S(=O)(=O)Nc2ccc3c(c2)OCCO3)cc1	i	i	82.0	i
O=C1NC2(CCCC2)N=C1c1ccc(Cl)cc1	i	i	i	i
O=C(CSc1nnc(-c2ccco2)n1Cc1ccccc1)c1ccccc1	51	49	i	i
COc1cccc(NC(=O)N2CCN(Cc3nc4ccccc4c(=O)[nH]3)CC2)c1	i	i	nt	i
CCOC(=O)C(NC=O)(NC(C)(C)C)C(=O)OCC	i	i	nt	nt
CCc1ccc(NC(=O)c2cnc3n(c2=O)CCS3)cc1	49.5	i	i	i
COc1ccc(NC(=O)Nc2cccc(OC)c2)cc1	i	67.7	i	i
CSC1=C(C#N)C(c2ccc(Cl)cc2)C2=C(CC(C)(C)CC2=O)N1 (stereo unspecified)	i	i	36	i
COc1ccccc1NC(=O)CSc1nnc(-c2ccc(C)cc2)o1	57	i	i	i
CC1CCCCN1C(=O)C1CC(c2ccc(F)cc2)=NO1 (stereo unspecified)	62.6	49.3	i	i
SMILES	SF-1 act	RORA act	Jurkat tox 60K	HEK293 NFkB inh
Cc1ccccc1-n1c(C)nnc1SCc1nc2ccccc2s1	55	58	i	i
Cc1ccc(-c2c3c(=O)n(C)c(=O)n(C)c3c3c(C)cc(C)nn23)cc1	i	i	i	i
O=C(Nc1cnc2ccccc2c1)N1CCOCC1	i	i	i	i
O=C(NCc1cccnc1)NC1(C(F)(F)F)Oc2ccc(Cl)cc2O1 (stereo unspecified)	i	i	45	i
CCOc1cccc2cc(-c3nnc(-c4ccccc4)o3)c(=O)oc12	i	i	i	i
CCOC(=O)c1ccc(NC(=O)CCC(=O)OC)cc1	i	i	i	i
Cc1noc(C)c1S(=O)(=O)NCc1ccc2c(c1)OCO2	i	i	i	i
Cc1cc(-c2ccco2)c(C#N)c2nc3ccccc3n12	i	i	nt	i
O=C(Nc1cccc(Cl)c1)Nc1nccs1	i	72	i	i
COc1ccc(CNc2ccc(-c3ccc(OC)cc3)nn2)cc1	80.3	i	i	i
O=C(c1ccc(Cl)s1)N1CCN(c2ccccc2)CC1	i	i	i	i
Cc1ccnc2ccc(-c3nc4ccccc4o3)cc12	56.3	i	i	i
O=C(Cc1cccs1)Nc1nc2ccccc2s1	i	58.5	i	i
Cc1cc(C)cc(Nc2ncc3c(n2)CCCC3=O)c1	i	i	i	i
COc1ccc(-c2nnc(SCc3nnc(-c4ccccc4)o3)n2-c2ccccc2)cc1	i	i	i	i
CC1=C(C(=O)OCc2ccc3c(c2)OCO3)C(c2ccc(Cl)cc2)NC(=O)N1 (stereo unspecified)	i	i	78	67
CCN(CC)c1ccc2c(c1)OC(N)=C(C#N)C2c1cccnc1 (stereo unspecified)	i	i	97.0	52.7
Cc1ccc(SCc2cn3c(C)csc3n2)cc1	i	i	i	i
CCOC(=O)C1CCCN(c2c(N3CCc4ccccc4C3)c(=O)c2=O)C1 (stereo unspecified)	i	i	i	i
c1coc(-c2nnc(NC3=NCCC3)o2)c1	61	i	i	i
CCOC(=O)c1cnc(Nc2nc3ccccc3o2)nc1CSc1nnc(C)s1	i	58	i	i
Nc1nc2ccccc2n1CCOc1ccccc1Cl	i	i	i	i
O=C(Nc1ccc2c(c1)OCO2)c1ccc(COc2ccc3c(c2)CCC3)o1	61	i	i	i
CCCn1c(=O)c2ccccc2n2c(SCc3nc4ccccc4s3)nnc12	70	i	i	i
COc1ccc(S(=O)(=O)N2Cc3ccccc3CC2C(=O)Nc2nccs2)cc1OC (stereo unspecified)	71	i	i	i
SMILES	SF-1 act	RORA act	Jurkat tox 60K	HEK293 NFkB inh
O=C(NCCCN1CCOCC1)c1cc(-c2cccs2)on1	i	i	i	i
Cc1ccc(-c2nnc3n2N=C(c2ccccc2Br)CS3)cc1	i	i	i	i
CCOc1ccc(C2CC(c3ccc(F)cc3)n3ncnc3N2)cc1 (stereo unspecified)	i	i	i	i
CCN(CCCNC(=O)CCc1nc(-c2ccc(OC)cc2)no1)c1cccc(C)c1	i	i	nt	i
Cc1cccc(N2CCN(C(=O)c3ccncc3)CC2)c1C	i	i	60.0	i
CCC(=O)Nc1nc2ccc3nc(C)sc3c2s1	56.4	81.8	i	i
c1ccc(-n2ncc3c(NCCN4CCCCC4)ncnc32)cc1	68.8	i	i	i
CCCc1nn(C)c2c1C(c1cccnc1)C(C#N)=C(N)O2 (stereo unspecified)	i	i	nt	nt
CCCn1cnc2cc(NCc3cccc(OC)c3O)ccc21	i	i	i	i
c1ccc(CCNc2ncnc3c2cnn3-c2ccccc2)cc1	i	56	i	i
O=C(Nc1ccc(Cl)cc1)N1CCC(c2nc(-c3cccs3)no2)CC1	i	i	i	i
O=C(Cn1cnc2ccccc2c1=O)Nc1ccc2c(c1)OCCO2	59.1	i	i	i
CC1C(O)=C(c2nc3ccccc3[nH]2)C(=N)N1c1ccccc1 (stereo unspecified)	54	i	i	i
Cn1c(=O)n(CCOc2ccccc2Cl)c2ccccc21	71	i	i	i
O=C(CCn1c(=S)[nH]c2ccccc2c1=O)N1CCN(c2ccccn2)CC1	i	i	nt	i
c1ccc(CSc2nnc(-c3cccs3)o2)cc1	52	50	i	i
Cn1c(Cn2c(=O)sc3ccccc32)nnc1SCC(=O)Nc1ccc2c(c1)OCO2	i	i	i	i
CC(=O)Nc1ccc(Nc2ncnc3c2cnn3-c2ccccc2)cc1	i	55.1	i	i
O=C(Cc1cccs1)N1CCCC(c2nc3c(nnn3Cc3cccc(Cl)c3)c(=O)[nH]2)C1 (stereo unspecified)	i	i	i	i

High-throughput results as filed in PubChem BioAssay.
